The source made the active and inactive calls. The calls are words filed in the database; no cut-off is given here.
Experiments:
N2a = test: Inhibition of aggregation of poly Q102-GFP in mouse N2a cells by filter trap assay; format: cell-based
Danio rerio [1] = organism: Danio rerio; test: Effect on suppression of abnormal morphology and death of zebrafish embryo expressing Q102-GFP; format: organism-based; conditions: in vivo
[2] = Inhibition of detergent insoluble aggregation of mutant poly Q102-GFP expressed in zebrafish embryo at 50 uM by filter trap assay
Summary of the method: (§1)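 AB wild-type embryos were injected at the 1-2 cell stage with Q102-GFP mRNA. They were then kept in E3 with 1% DMSO plus compound (isoproterenol dissolved in water), with the chorion disrupted; controls received solvent alone. After 24 h at 28.5 °C, lysates were heated in 4% SDS/100 mM DTT, filtered through 0.2 µm cellulose acetate, probed with anti-GFP and quantified by densitometry. Solvent control was set to 100%; n=3-5 injections.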

[3] = Suppression of aggregation of poly Q102-GFP protein expressed in zebrafish embryo at 10 uM by filter trap assay; summary of the method: as §1
[4] = Suppression of aggregation of poly Q102-GFP mutant expressed in zebrafish embryo by filter trap assay; summary of the method: as §1
Danio rerio [5] = organism: Danio rerio; test: Suppression of inclusion formation in zebrafish embryo expressing poly Q102-GFP protein after 24 hrs at 1 uM; format: functional, organism-based

Row | Structure (SMILES) | Activity (N2a) | Activity (Danio rerio [1]) | also measured
1 | COc1cc(/C=N/N=C(N)N)ccc1OCc1c(C)c(C)c(Br)c(C)c1C.Cl | Active | Not Active | 
2 | O=C(N/N=C/c1ccc2ccccc2c1)c1ccc(O)c(O)c1 | Active | Not Active | Activity [2]: Active
3 | O=C(N/N=C/c1ccc2ccccc2c1)c1cccc(Cl)c1 | Active | Not Active | Activity [2]: Active
4 | CC(C)NCC(O)c1ccc(O)c(O)c1 (centres undefined) |  |  | Activity [3]: inactive
5 | Nc1c(/N=N/c2ccc(-c3ccc(/N=N/c4cc(S(=O)(=O)O)c5ccccc5c4N)cc3)cc2)cc(S(=O)(=O)O)c2ccccc12 |  |  | Activity [4]: Active
6 | Cc1cc(O)c(C)c2sc(N)nc12 | Active | Not Active | Activity [4]: Active
7 | COc1c(C)c2c(c(O)c1C/C=C(\C)CCC(=O)O)C(=O)OC2 |  |  | Activity (Danio rerio [5]): inactive

From ChEMBL document CHEMBL1147048, “Identification of anti-prion compounds as efficient inhibitors of polyglutamine protein aggregation in a zebrafish model” (J Biol Chem, 2007)
